How the values were obtained:
[1] = system: Plasmodium falciparum; assay: Antimalarial activity against Plasmodium falciparum NF54 assessed as inhibition of parasite growth incubated for 48 hrs by [3H]hypoxanthine incorporation assay based liquid scintillation counting method; type: functional, organism-based
Method in brief: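 ³H-hypoxanthine incorporation against erythrocytic P. falciparum NF54 (drug-sensitive). Culture in hypoxanthine-free RPMI 1640 with HEPES, NaHCO3, neomycin and Albumax, on human A+ red cells at 2.5% hematocrit, 0.3% parasitemia. Eleven 3-fold dilutions spanning 100 to 0.002 µg/mL. 37 °C in 4% CO2/3% O2/93% N2. Label (0.5 µCi) added after 48 h, then a further 24 h. Scintillation counting. IC50 from 4-parameter logistic fit, average of two independent determinations.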

[2] = system: L6; assay: Cytotoxicity against rat L6 cells assessed as reduction in cell viability incubated for 70 hrs by resazurin dye based fluorescence assay; details: L6, 70 h
Method in brief: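 L6 rat skeletal myoblasts seeded at 4000 cells/well in RPMI 1640 with 1% L-glutamine and 10% FBS. Eleven 3-fold drug dilutions (100 to 0.002 µg/mL) added 24 h after seeding, then 70 h incubation. Resazurin added for 2 h. Fluorescence read at ex 536/em 588 nm. IC50 from 4-parameter logistic fit, average of two independent determinations.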

[3] = Selectivity index, ratio of IC50 for cytotoxicity against rat L6 cells to IC50 for antimalarial activity against Plasmodium falciparum NF54; type: toxicity, cell-based; details: read-out: Ratio IC50
Method in brief: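 SI calculated as L6 cytotoxicity IC50 divided by P. falciparum NF54 IC50, both measured in parallel in vitro assays.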

[4] = system: Plasmodium berghei; assay: Antimalarial activity against Plasmodium berghei NK65 infected in ICR mouse assessed as parasitemia at 50 mg/kg, po qd for 4 days by Diff-Quik staining based microscopic method (reference value: 28.4 +/- 10.2%); type: functional; details: time 4 day
[5] = system: Plasmodium berghei; assay: Antimalarial activity against Plasmodium berghei NK65 infected in ICR mouse assessed as reduction in parasitemia at 50 mg/kg, po qd for 4 days by Diff-Quik staining based microscopic method (reference value: 0%); type: functional; details: 96 h, time 4 day
[6] = system: Plasmodium berghei; assay: Antimalarial activity against Plasmodium berghei NK65 infected in ICR mouse assessed as animal mean survival days at 50 mg/kg, po qd for 4 days (reference value: 6.2 +/- 0.5 day); type: functional; details: time 4 day
[7] = system: Plasmodium berghei; assay: Antimalarial activity against Plasmodium berghei NK65 infected in ICR mouse assessed as reduction in parasitemia at 63.7 mg/kg, po qd for 4 days by Diff-Quik staining based microscopic method (reference value: 0%); type: functional; details: 96 h, time 4 day
[8] = system: Plasmodium berghei; assay: Antimalarial activity against Plasmodium berghei NK65 infected in ICR mouse assessed as animal mean survival days at 63.7 mg/kg, po qd for 4 days (reference value: 6.2 day); type: functional; details: time 4 day
[9] = system: Plasmodium berghei; assay: Antimalarial activity against Plasmodium berghei NK65 infected in ICR mouse assessed as reduction in parasitemia at 66.3 mg/kg, po qd for 4 days by Diff-Quik staining based microscopic method (reference value: 0%); type: functional; details: 96 h, time 4 day
[10] = system: Plasmodium berghei; assay: Antimalarial activity against Plasmodium berghei NK65 infected in ICR mouse assessed as animal mean survival days at 66.3 mg/kg, po qd for 4 days (reference value: 6.2 day); type: functional; details: time 4 day
[11] = system: Plasmodium berghei; assay: Antimalarial activity against Plasmodium berghei NK65 infected in po dosed ICR mouse assessed as increase in mean survival days for administered for 4 days; type: functional, organism-based; details: dose 50-100 mg/kg, time 4.0 day
Method in brief: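 Female ICR mice (25–27 g) infected via tail vein with 2×10^7 P. berghei NK65 parasitized RBC. Oral dosing in 0.5% methyl cellulose at 4 h post-infection, then days 1–3. Survival days recorded and mean survival days compared with vehicle controls. Student's t-test and Kaplan-Meier analysis applied. Mice without parasitemia at day 30 counted as cured.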

## COc1cc2nc(Nc3cccnc3)nc(Nc3ccccc3C)c2cc1OC
[1]
  IC50: 0.0206 µM
[2]
  IC50: 170 µM
[3]
  selectivity ratio: 8250

## COc1cc2nc(Nc3ccncc3)nc(NCc3ccncc3)c2cc1OC
[1]
  IC50: 0.0309 µM
[2]
  IC50: 138 µM
[3]
  selectivity ratio: 4470

## CCNc1nc(NCc2ccccc2)nc2cc(OC)c(OC)cc12
[1]
  IC50: 0.0148 µM
[2]
  IC50: 5.44 µM
[3]
  selectivity ratio: 367

## CCC(C)Nc1nc(Nc2ccncc2)nc2cc(OC)c(OC)cc12 (stereo not drawn)
[1]
  IC50: 0.00283 µM
[2]
  IC50: 47.7 µM
[3]
  selectivity ratio: 16800

## COc1cc2nc(Nc3ccncc3)nc(NCc3cccnc3)c2cc1OC
[1]
  IC50: 0.0128 µM
[2]
  IC50: 138 µM
[3]
  selectivity ratio: 10700

## COc1cc2nc(N3CCCC3)nc(NC(C)c3ccccc3)c2cc1OC (stereo not drawn) [listing 1 of 2 here]
[1]
  IC50: 0.01 µM
[2]
  IC50: 4.81 µM
[3]
  selectivity ratio: 481
[4]
  Activity: 2.5%
[5]
  inhibition in vivo at 50 mg/kg: 90.4%
[6]
  MSD: 19.8 days

## CCCCNc1nc(NCC)c2cc(OC)c(OC)cc2n1
[1]
  IC50: 0.023 µM
[2]
  IC50: 5.29 µM
[3]
  selectivity ratio: 230

## CCCCNc1nc(NCCCC)c2cc(OC)c(OC)cc2n1
[1]
  IC50: 0.0021 µM
[2]
  IC50: 3.67 µM
[3]
  selectivity ratio: 1750

## COc1cc2nc(N3CCCC3)nc(NCc3ccccc3)c2cc1OC
[1]
  IC50: 0.00549 µM
[2]
  IC50: 9.49 µM
[3]
  selectivity ratio: 1900

## COc1cc2nc(Nc3ccncc3)nc(NC(C)c3ccccc3)c2cc1OC.Cl.Cl (stereo not drawn)
[7]
  inhibition in vivo at 63.7 mg/kg: 6.6%
[8]
  MSD: 8.3 days

## COc1cc2nc(Nc3ccncc3)nc(NCc3cccnc3)c2cc1OC.Cl.Cl
[9]
  inhibition in vivo at 66.3 mg/kg: 27.1%
[10]
  MSD: 8.7 days

## COc1cc2nc(Nc3cccnc3)nc(NC(C)C)c2cc1OC
[1]
  IC50: 0.0147 µM
[2]
  IC50: 249 µM
[3]
  selectivity ratio: 16900

## CCCCNc1nc(NC(C)C)c2cc(OC)c(OC)cc2n1
[1]
  IC50: 0.00314 µM
[2]
  IC50: 5.31 µM
[3]
  selectivity ratio: 1690

## COc1cc2nc(Nc3ccncc3)nc(NC(C)c3ccccc3)c2cc1OC (stereo not drawn)
[1]
  IC50: 0.0004 µM
[2]
  IC50: 62.7 µM
[3]
  selectivity ratio: 156000

## COc1cc2nc(N3CCCC3)nc(NC(C)c3ccccc3)c2cc1OC (stereo not drawn) [listing 2 of 2 here]
[11]
  Activity: Dose dependent effect

## COc1cc2nc(Nc3ccncc3)nc(NCc3ccncc3)c2cc1OC.Cl.Cl
[9]
  inhibition in vivo at 66.3 mg/kg: 29.4%
[10]
  MSD: 7.7 days

## CCCCNc1nc(NCc2ccccn2)nc2cc(OC)c(OC)cc12
[1]
  IC50: 0.0109 µM
[2]
  IC50: 10.6 µM
[3]
  selectivity ratio: 1000

## CCC(CC)Nc1nc(Nc2cccnc2)nc2cc(OC)c(OC)cc12
[1]
  IC50: 0.019 µM
[2]
  IC50: 155 µM
[3]
  selectivity ratio: 8190

## CCNc1nc(Nc2ccncc2)nc2cc(OC)c(OC)cc12
[1]
  IC50: 0.00307 µM
[2]
  IC50: 55.1 µM
[3]
  selectivity ratio: 17900

## CCCCNc1nc(NCc2cccnc2)nc2cc(OC)c(OC)cc12
[1]
  IC50: 0.00217 µM
[2]
  IC50: 11.1 µM
[3]
  selectivity ratio: 5120

## COc1cc2nc(N3CCCC3)nc(N3CCCC3)c2cc1OC
[1]
  IC50: 1.04 µM
[2]
  IC50: 3.96 µM
[3]
  selectivity ratio: 3.8

## CCNc1nc(OC)nc2cc(OC)c(OC)cc12
[1]
  IC50: 34.8 µM
[2]
  IC50: 67.3 µM
[3]
  selectivity ratio: 1.9

## CCCCNc1nc(NCCCOCC)nc2cc(OC)c(OC)cc12
[1]
  IC50: 0.0276 µM
[2]
  IC50: 4.46 µM
[3]
  selectivity ratio: 161

## COc1cc2nc(N3CCCC3)nc(Nc3ccccc3C)c2cc1OC
[1]
  IC50: 0.0329 µM
[2]
  IC50: 8.46 µM
[3]
  selectivity ratio: 257
[4]
  Activity: 23.4%
[5]
  inhibition in vivo at 50 mg/kg: 26.8%
[6]
  MSD: 6.8 days

Source: ChEMBL document CHEMBL4715911, “Quest for a potent antimalarial drug lead: Synthesis and evaluation of 6,7-dimethoxyquinazoline-2,4-diamines” (Bioorg Med Chem, 2021)
